The values below come from the M2OR odorant receptor database.

Conditions in all cases: stereoisomer not certain
The target in one assay is T1, UniProt L7MU75.
T1 sequence (whole entry): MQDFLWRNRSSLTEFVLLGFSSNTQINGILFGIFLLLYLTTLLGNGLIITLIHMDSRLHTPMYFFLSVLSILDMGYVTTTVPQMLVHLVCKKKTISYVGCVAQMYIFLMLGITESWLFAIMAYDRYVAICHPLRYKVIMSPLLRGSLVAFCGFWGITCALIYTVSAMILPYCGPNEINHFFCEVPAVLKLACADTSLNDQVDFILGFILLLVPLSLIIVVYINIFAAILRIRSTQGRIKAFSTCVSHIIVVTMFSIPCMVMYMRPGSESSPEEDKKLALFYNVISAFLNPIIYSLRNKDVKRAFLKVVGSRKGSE
A digest of the protocol:
(§1)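 Assay methods differ from source to source, frequently being transient luciferase assays in mammalian cell lines. For each receptor–molecule pair, the label responsive (active) applies when the original authors judged the measured signal statistically different from baseline, and non-responsive (inactive) applies otherwise.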

A further assay has as its target T2, UniProt L7N210.
T2 sequence (whole entry): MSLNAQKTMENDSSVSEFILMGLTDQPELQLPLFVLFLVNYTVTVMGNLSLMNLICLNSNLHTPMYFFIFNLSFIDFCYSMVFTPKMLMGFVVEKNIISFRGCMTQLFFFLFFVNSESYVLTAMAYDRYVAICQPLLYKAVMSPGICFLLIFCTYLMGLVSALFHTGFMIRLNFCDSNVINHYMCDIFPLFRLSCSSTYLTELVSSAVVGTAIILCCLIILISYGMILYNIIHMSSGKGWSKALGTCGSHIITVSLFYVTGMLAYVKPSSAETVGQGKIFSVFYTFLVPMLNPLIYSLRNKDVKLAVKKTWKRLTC
A digest of the protocol: as §1

Another assay deals with T3, UniProt Q3KPB0.
T3 sequence (whole entry): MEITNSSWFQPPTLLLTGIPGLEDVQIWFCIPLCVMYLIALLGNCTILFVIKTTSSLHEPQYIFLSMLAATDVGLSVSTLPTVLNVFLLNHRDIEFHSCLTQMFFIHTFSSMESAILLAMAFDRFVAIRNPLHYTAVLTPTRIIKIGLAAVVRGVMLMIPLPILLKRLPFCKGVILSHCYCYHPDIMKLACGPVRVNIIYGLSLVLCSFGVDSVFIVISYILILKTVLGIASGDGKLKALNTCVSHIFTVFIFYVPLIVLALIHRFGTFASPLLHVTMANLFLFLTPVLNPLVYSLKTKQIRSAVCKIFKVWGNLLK
In outline: as §1

The target in another assay is T4, UniProt Q3U0P3.
T4 sequence (whole entry): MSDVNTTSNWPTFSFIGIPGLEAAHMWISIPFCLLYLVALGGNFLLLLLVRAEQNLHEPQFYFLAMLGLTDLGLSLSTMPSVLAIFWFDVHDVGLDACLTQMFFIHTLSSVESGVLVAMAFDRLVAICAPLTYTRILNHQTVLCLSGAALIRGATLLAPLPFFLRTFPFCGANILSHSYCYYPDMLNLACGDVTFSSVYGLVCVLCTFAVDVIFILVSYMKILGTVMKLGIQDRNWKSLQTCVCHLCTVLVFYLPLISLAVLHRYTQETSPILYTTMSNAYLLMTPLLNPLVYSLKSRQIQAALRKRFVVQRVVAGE
A digest of the protocol:
as §1

The target of the next assay is T5, UniProt Q7TQU8.
T5 sequence (whole entry): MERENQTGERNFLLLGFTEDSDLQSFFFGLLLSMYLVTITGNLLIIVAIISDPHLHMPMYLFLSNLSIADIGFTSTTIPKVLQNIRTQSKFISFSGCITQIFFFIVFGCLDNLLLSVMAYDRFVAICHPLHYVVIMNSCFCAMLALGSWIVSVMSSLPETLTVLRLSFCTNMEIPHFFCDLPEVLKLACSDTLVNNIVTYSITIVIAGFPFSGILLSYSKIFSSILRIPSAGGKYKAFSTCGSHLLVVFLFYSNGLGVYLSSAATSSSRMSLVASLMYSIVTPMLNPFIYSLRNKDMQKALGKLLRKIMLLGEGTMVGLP
A digest of the protocol: as §1

Another assay addresses T6, UniProt Q7TR79.
T6 sequence (whole entry): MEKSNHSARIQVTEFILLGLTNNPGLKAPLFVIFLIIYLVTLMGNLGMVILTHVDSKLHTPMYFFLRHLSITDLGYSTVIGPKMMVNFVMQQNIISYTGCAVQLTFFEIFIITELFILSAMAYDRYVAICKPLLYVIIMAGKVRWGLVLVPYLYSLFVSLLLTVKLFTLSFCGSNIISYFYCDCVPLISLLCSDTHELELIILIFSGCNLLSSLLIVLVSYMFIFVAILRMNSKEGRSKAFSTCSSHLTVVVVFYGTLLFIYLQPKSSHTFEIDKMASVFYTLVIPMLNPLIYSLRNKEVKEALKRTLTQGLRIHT
In outline:
as §1

Another assay addresses T7, UniProt L7N0P5.
T7 sequence (whole entry): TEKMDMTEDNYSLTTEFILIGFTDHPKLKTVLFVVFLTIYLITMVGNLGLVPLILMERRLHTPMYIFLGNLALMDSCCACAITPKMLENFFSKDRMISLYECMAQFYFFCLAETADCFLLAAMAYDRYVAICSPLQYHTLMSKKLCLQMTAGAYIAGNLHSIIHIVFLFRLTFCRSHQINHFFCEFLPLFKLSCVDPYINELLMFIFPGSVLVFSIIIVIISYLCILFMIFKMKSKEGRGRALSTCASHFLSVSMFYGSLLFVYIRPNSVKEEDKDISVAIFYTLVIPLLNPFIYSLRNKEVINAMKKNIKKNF
A digest of the protocol: as §1

The target of a further assay is T8, UniProt Q7TRM0.
T8 sequence (whole entry): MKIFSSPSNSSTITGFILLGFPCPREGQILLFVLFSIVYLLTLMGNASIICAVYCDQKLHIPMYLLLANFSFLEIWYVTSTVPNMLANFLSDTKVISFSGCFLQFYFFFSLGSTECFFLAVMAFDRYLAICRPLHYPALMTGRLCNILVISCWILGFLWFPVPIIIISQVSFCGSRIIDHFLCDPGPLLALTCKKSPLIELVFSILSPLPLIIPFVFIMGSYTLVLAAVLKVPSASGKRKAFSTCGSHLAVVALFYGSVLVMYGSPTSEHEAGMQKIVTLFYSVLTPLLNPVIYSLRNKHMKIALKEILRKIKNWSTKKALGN
A digest of the protocol: as §1

The target of the next assay is T9, UniProt Q7TRN9.
T9 sequence (whole entry): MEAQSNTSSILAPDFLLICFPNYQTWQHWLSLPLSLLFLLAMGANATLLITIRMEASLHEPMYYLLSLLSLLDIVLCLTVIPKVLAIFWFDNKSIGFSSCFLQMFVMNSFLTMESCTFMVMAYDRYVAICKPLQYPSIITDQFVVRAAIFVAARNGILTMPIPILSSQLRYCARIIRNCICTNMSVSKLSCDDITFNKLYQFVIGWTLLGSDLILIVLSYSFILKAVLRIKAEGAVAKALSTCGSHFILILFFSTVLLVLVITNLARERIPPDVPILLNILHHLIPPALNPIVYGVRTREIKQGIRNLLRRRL
In outline:
as §1

For a further assay, the target named is T10, UniProt Q7TQV4.
T10 sequence (whole entry): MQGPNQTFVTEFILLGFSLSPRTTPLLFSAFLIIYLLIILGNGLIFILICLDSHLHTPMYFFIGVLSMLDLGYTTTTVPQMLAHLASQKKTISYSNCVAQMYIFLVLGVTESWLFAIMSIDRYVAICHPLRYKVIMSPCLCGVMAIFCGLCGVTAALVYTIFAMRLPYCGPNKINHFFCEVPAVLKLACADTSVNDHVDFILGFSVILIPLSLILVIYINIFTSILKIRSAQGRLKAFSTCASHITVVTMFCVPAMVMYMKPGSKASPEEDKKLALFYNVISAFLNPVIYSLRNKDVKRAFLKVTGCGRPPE
In outline:
as §1

A further assay deals with T11, UniProt Q7TR71.
T11 sequence (whole entry): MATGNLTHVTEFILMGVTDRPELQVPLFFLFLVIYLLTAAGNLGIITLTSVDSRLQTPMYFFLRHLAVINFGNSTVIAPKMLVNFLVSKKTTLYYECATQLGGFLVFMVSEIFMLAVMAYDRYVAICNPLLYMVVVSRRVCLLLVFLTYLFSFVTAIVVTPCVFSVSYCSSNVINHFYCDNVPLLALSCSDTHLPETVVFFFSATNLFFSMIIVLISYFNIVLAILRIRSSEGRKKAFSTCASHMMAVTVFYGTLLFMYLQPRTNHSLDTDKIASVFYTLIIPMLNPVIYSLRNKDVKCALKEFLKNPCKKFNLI
A digest of the protocol: as §1

For the next assay, the target named is T12, UniProt Q7TRA3.
T12 sequence (whole entry): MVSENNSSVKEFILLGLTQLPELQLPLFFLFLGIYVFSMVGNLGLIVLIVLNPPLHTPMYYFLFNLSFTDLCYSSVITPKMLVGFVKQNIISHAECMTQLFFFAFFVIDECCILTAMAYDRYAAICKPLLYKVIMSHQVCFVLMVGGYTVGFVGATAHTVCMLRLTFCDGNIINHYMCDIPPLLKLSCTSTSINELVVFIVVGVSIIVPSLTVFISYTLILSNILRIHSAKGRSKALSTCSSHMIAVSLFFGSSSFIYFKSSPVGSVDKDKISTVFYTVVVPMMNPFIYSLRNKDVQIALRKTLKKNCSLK
A digest of the protocol: as §1

In a further assay the target is T13, UniProt Q7TRE4.
T13 sequence (whole entry): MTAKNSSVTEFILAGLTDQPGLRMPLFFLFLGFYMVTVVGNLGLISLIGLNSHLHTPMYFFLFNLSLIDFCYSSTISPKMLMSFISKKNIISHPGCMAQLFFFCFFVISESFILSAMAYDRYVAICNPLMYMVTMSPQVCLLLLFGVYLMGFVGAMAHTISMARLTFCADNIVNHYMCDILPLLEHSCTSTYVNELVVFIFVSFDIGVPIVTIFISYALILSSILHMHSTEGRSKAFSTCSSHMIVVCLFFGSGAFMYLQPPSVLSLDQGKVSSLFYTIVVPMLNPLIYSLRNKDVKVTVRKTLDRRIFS
A digest of the protocol: as §1

The target in another assay is UniProt Q7TQR7. A digest of the protocol: as §1
Chain of UniProt Q7TQR7 (Q7TQR7 as listed by the source): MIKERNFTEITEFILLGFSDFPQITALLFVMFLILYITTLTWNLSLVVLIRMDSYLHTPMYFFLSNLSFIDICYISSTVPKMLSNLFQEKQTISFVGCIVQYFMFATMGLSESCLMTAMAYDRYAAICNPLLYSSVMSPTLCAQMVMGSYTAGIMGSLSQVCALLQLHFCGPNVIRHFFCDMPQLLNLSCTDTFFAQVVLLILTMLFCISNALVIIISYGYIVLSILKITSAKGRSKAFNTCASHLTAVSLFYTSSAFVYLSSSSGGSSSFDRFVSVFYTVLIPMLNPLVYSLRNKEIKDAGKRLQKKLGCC
Another assay addresses UniProt Q7TQR9. A digest of the protocol: as §1

Chain of UniProt Q7TQR9 (Q7TQR9 as listed by the source): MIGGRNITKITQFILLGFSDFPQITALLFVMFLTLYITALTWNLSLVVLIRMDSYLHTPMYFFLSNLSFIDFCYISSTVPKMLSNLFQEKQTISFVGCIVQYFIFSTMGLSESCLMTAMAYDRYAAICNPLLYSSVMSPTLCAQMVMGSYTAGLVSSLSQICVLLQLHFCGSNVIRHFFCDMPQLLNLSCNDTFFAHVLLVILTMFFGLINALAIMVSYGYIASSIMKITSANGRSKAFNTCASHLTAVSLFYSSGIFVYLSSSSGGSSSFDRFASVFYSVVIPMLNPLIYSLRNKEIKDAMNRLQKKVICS

Regarding `Cc1ccc2c(c1)OCC(=O)CO2`, the “odorant receptor agonist call” value in the assay with UniProt L7MU75, with UniProt L7N210, in the assay with UniProt Q3KPB0, in the assay with UniProt Q3U0P3, in the assay with UniProt Q7TQU8 and with UniProt Q7TR79 was “inactive” throughout.
On to `C1CCOCC1`, for which the “odorant receptor agonist call” value with UniProt L7MU75, in the assay with UniProt L7N210, in the assay with UniProt Q3KPB0, with UniProt Q3U0P3, in the assay with UniProt Q7TQU8 and in the assay with UniProt Q7TR79 was “inactive” throughout.
Turning to `CC1CC=CCCCCCCCCCC(=O)C1` (stereo unspecified), the “odorant receptor agonist call” value with UniProt L7MU75, with UniProt L7N210, with UniProt Q3KPB0, in the assay with UniProt Q3U0P3, with UniProt Q7TQU8 and with UniProt Q7TR79 was “inactive” throughout.
Regarding `CC(=O)C=CC1=C(C)CCCC1(C)C`, the “odorant receptor agonist call” value with UniProt L7MU75, in the assay with UniProt L7N210, in the assay with UniProt Q3KPB0, with UniProt Q3U0P3, with UniProt Q7TQU8 and with UniProt Q7TR79 was “inactive” throughout.
Regarding `C=C(C)C1CCC(C)C(O)C1` (stereo unspecified), the “odorant receptor agonist call” value with UniProt L7MU75, with UniProt L7N210, with UniProt Q3KPB0, with UniProt Q3U0P3, with UniProt Q7TQU8 and with UniProt Q7TR79 was “inactive” each time.
For the compound `Cc1ccc(C(C)C)cc1`, the “odorant receptor agonist call” value with UniProt L7MU75, in the assay with UniProt L7N210, in the assay with UniProt Q3KPB0, with UniProt Q3U0P3, in the assay with UniProt Q7TQU8 and in the assay with UniProt Q7TR79 was “inactive” each time.
In the case of `CC(=O)c1nccnc1C`, the “odorant receptor agonist call” value with UniProt L7N0P5 is “active”.
Take `O=C([O-])CCCCC(=O)[O-].[H+].[H+]`: the “odorant receptor agonist call” value with UniProt Q7TRM0 and in the assay with UniProt Q7TRN9 was “inactive” throughout.
For `C=Cc1cnccn1`, the “odorant receptor agonist call” value with UniProt L7N0P5 is “active”.
Turning to `c1ccc2ncccc2c1`, the “odorant receptor agonist call” value with UniProt L7MU75 and with UniProt L7N210 was “active” throughout. Moreover, the “odorant receptor agonist call” value in the assay with UniProt Q3KPB0, in the assay with UniProt Q3U0P3, with UniProt Q7TQU8 and in the assay with UniProt Q7TR79 was “inactive” in each case.
For the compound `O=C([O-])CCCCCCC(=O)[O-].[H+].[H+]`, the “odorant receptor agonist call” value with UniProt L7MU75, with UniProt L7N210, in the assay with UniProt Q3KPB0, with UniProt Q3U0P3, with UniProt Q7TQU8 and with UniProt Q7TR79 was “inactive” throughout. Also, the “odorant receptor agonist call” value in the assay with UniProt Q7TRM0 and in the assay with UniProt Q7TRN9 was “inactive” throughout.
`O=C(O)CCCBr`: the “odorant receptor agonist call” value in the assay with UniProt Q7TRM0 and with UniProt Q7TRN9 was “inactive” each time.
Take `O=C(O)CCCCCBr`: the “odorant receptor agonist call” value with UniProt L7MU75, with UniProt L7N210, in the assay with UniProt Q3KPB0, with UniProt Q3U0P3, with UniProt Q7TQU8 and with UniProt Q7TR79 was “inactive” throughout. Besides, the “odorant receptor agonist call” value with UniProt Q7TRM0 and in the assay with UniProt Q7TRN9 was “inactive” throughout.
Consider `CCCCCCCC(=O)[O-].[H+]`, for which the “odorant receptor agonist call” value with UniProt L7N210, with UniProt Q7TQV4, with UniProt Q7TR71, with UniProt Q7TRA3, with UniProt Q7TRE4 and with UniProt Q7TRM0 was “inactive” throughout. Moreover, the “odorant receptor agonist call” value in the assay with UniProt Q7TRN9 is “active”.
With `CC(=O)c1cnccn1`, in the assay with UniProt L7N0P5, the “odorant receptor agonist call” value was “active”.
Regarding `CC1CCCCCCCCCCCCC(=O)C1` (stereo unspecified), the “odorant receptor agonist call” value with UniProt Q7TQR7 and with UniProt Q7TQR9 was “inactive” each time.
With `O=C(O)CCCCBr`, the “odorant receptor agonist call” value in the assay with UniProt Q7TRM0 and with UniProt Q7TRN9 was “inactive” in each case.
Take `CC1CCc2nccnc21` (stereo unspecified): the “odorant receptor agonist call” value with UniProt L7N0P5 was “active”.
Same read-out and setting: the result for `CCc1nccnc1C` reads “active”; that for `Cc1cnc(C)c(C)n1`, “active”; that for `Cc1cnc(C)cn1`, “active”.
`CCc1nccnc1C(C)=O`: the “odorant receptor agonist call” value with UniProt L7N0P5 is “active”.
